Assay results taken from EPA's CvTdb concentration-time database.

Tests used:
[1] = system: Rat; test: concentration in plasma after dosing; conditions: dosed: Wyeth-14643, 5.0 mg/kg, oral, Male, Sprague-Dawley
[2] = system: Rat; test: concentration in plasma after dosing; conditions: dosed: Wyeth-14643, 1.0 mg/kg, oral, Male, Sprague-Dawley
[3] = system: Rat; test: concentration in thymus after dosing; conditions: 5 h; dosed: Bis 2-Chloroethoxy Methane; 20 mg/kg; iv; Male; F344
[4] = system: Rat; test: concentration in thymus after dosing; conditions: 1 h; dosed: Bis 2-Chloroethoxy Methane; 20 mg/kg; iv; Male; F344
[5] = system: Rat; test: concentration in plasma after dosing; conditions: 1 h; dosed: Bis 2-Chloroethoxy Methane; 20 mg/kg; iv; Female; F344
[6] = system: Rat; test: concentration in heart after dosing; conditions: 4 h; dosed: Bis 2-Chloroethoxy Methane; 20 mg/kg; iv; Male; F344
[7] = system: Rat; test: concentration in thymus after dosing; conditions: 20 min; dosed: Bis 2-Chloroethoxy Methane; 20 mg/kg; iv; Female; F344
[8] = system: Rat; test: concentration in kidney after dosing; conditions: 12 h; dosed: Fluorotelomer alcohol 8+2; 24 mg/kg; oral; Male; Harlan Sprague Dawley
[9] = system: Rat; test: concentration in plasma after dosing; conditions: 3 h; dosed: Fluorotelomer alcohol 8+2; 12 mg/kg; iv; Male; F344
[10] = system: Rat; test: concentration in plasma after dosing; conditions: dosed: Fluorotelomer alcohol 8+2, 12 mg/kg, oral, Male, Harlan Sprague Dawley
[11] = system: Rat; test: concentration in plasma after dosing; conditions: dosed: Fluorotelomer alcohol 8+2, 12 mg/kg, oral, Male, Harlan Sprague Dawley; remark: listed apart in the source
[12] = system: Rat; test: concentration in liver after dosing; conditions: 1 h; dosed: Fluorotelomer alcohol 8+2; 24 mg/kg; oral; Male; Harlan Sprague Dawley
[13] = system: Rat; test: concentration in kidney after dosing; conditions: 6 h; dosed: Fluorotelomer alcohol 8+2; 24 mg/kg; oral; Male; Harlan Sprague Dawley
[14] = system: Rat; test: concentration in plasma after dosing; conditions: 0.5 h; dosed: Di-n-butyl phthalate; 50 mg/kg; oral; Male; Sprague-Dawley
[15] = system: Rat; test: concentration in plasma after dosing; conditions: 5 min; dosed: Di-n-butyl phthalate; 50 mg/kg; oral; Male; Sprague-Dawley
[16] = system: Rat; test: concentration in plasma after dosing; conditions: dosed: Perfluorodecanoic acid, 2 mg/kg, iv, Male, F344
[17] = system: Rat; test: concentration in plasma after dosing; conditions: 2520 h; dosed: Perfluorodecanoic acid; 2 mg/kg; iv; Male; F344
[18] = system: Rat; test: concentration in plasma after dosing; conditions: dosed: Perfluorodecanoic acid, 2 mg/kg, iv, Male, F344; remark: listed apart in the source
[19] = system: Rat; test: concentration in liver after dosing; conditions: 1848 h; dosed: Perfluorodecanoic acid; 10 mg/kg; oral; Male; Harlan Sprague Dawley
[20] = system: Rat; test: concentration in kidney after dosing; conditions: 1848 h; dosed: Perfluorodecanoic acid; 10 mg/kg; oral; Male; Harlan Sprague Dawley
[21] = system: Rat; test: concentration in plasma after dosing; conditions: 12 h; dosed: Primidone; 130 mg/kg; oral; Male; Harlan Sprague Dawley
[22] = system: Rat; test: concentration in plasma after dosing; conditions: 3 h; dosed: Primidone; 130 mg/kg; oral; Male; Harlan Sprague Dawley
[23] = system: Rat; test: concentration in plasma after dosing; conditions: 6 h; dosed: Primidone; 80 mg/kg; oral; Female; F344
[24] = system: Rat; test: concentration in liver after dosing; conditions: 3 h; dosed: Thiodiglycolic Acid; 20 mg/kg; iv; Female; Harlan Sprague Dawley
[25] = system: Rat; test: concentration in plasma after dosing; conditions: 4 h; dosed: Thiodiglycolic Acid; 20 mg/kg; iv; Male; Harlan Sprague Dawley
[26] = system: Rat; test: concentration in thymus after dosing; conditions: 10 h; dosed: Thiodiglycolic Acid; 20 mg/kg; iv; Male; F344
[27] = system: Rat; test: concentration in liver after dosing; conditions: 6.667 h; dosed: Thiodiglycolic Acid; 20 mg/kg; iv; Female; Harlan Sprague Dawley
[28] = system: Rat; test: concentration in plasma after dosing; conditions: dosed: dichloroacetic acid, 100 mg/kg, oral, Male, F344
[29] = system: Rat; test: concentration in plasma after dosing; conditions: dosed: dichloroacetic acid, 10 mg/kg, oral, Male, Harlan Sprague Dawley
[30] = system: human; test: concentration in plasma after dosing; negative times count back from the end of exposure; conditions: dosed: trichloroethylene, 100 ppm, inhalation, duration: 4 hr, person
Procedure, shortened: (§1)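 Points were largely digitised from plot screenshots with WebPlotDigitizer or otherwise copied from tables, and they remain in the units each source reported. They come from published in vivo toxicokinetic studies and two structured collections. Sampling and analytical methods follow each source and were often not reported.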

[31] = system: human; test: as above; conditions: dosed: trichloroethylene, 100 ppm, inhalation, duration: 4 hr, person; remark: listed apart in the source
Procedure, shortened: as §1

Cc1cccc(Nc2cc(Cl)nc(SCC(=O)O)n2)c1C
concentration in plasma [ng/mL]
Conditions	2 h	5 min	8 h
[1]	–	1330	155
[2]	709	–	189

ClCCOCOCCCl [Bis 2-Chloroethoxy Methane]
Conditions	concentration in heart [ng/g]	concentration in plasma [ng/mL]	concentration in thymus [ng/g]
[3]	–	–	78.9
[4]	–	–	5370
[5]	–	1240	–
[6]	112	–	–
[7]	–	–	26100

OCCC(F)(F)C(F)(F)C(F)(F)C(F)(F)C(F)(F)C(F)(F)C(F)(F)C(F)(F)F [Fluorotelomer alcohol 8+2]
Conditions	concentration in kidney [ng/g]	concentration in liver [ng/g]	concentration in plasma [ng/mL]
[8]	187	–	–
[9]	–	–	106
[12]	–	4650	–
[13]	366	–	–

concentration in plasma [ng/mL]
Conditions	0.5 h	0.75 h	9 h	12 h
[10]	374	–	12.8	–
[11]	–	294	–	4.64

CCCCOC(=O)c1ccccc1C(=O)O [Mono-n-butyl phthalate]
Conditions	concentration in plasma [ng/mL]
[14]	21100
[15]	2400

O=C(O)C(F)(F)C(F)(F)C(F)(F)C(F)(F)C(F)(F)C(F)(F)C(F)(F)C(F)(F)C(F)(F)F [Perfluorodecanoic acid]
concentration in plasma [ng/mL]
Conditions	1 h	6 h	528 h	864 h	3360 h
[16]	6010	–	3220	–	204
[18]	–	6490	–	2790	–

Conditions	concentration in kidney [ng/g]	concentration in liver [ng/g]	concentration in plasma [ng/mL]
[17]	–	–	209
[19]	–	32000	–
[20]	6050	–	–

CCC1(c2ccccc2)C(=O)NC(=O)NC1=O [Phenobarbital]
Conditions	concentration in plasma [ng/mL]
[21]	2490
[22]	1210
[23]	1820

O=C(O)CSCC(=O)O [Thiodiglycolic Acid]
Conditions	concentration in liver [ng/g]	concentration in plasma [ng/mL]	concentration in thymus [ng/g]
[24]	11500	–	–
[25]	–	339	–
[26]	–	–	477
[27]	7100	–	–

O=C(O)C(Cl)Cl [dichloroacetic acid]
Conditions	concentration in plasma [ng/mL]
[28], 1.25 h	54200
[28], 2 min	2970
[29], 10 min	862
[29], 50 min	167
[30], 0 h	6
[30], 0.25 h	9
[30], 0.5 h	13
[30], 1 h	12
[30], 2 h	11
[30], 4 h	5
[30], 8 h	5
[30], 12 h	4
[30], 14 h	4
[30], 18 h	5
[30], 41 h	6
[30], 65 h	4
[31], 0 h	8
[31], 0.25 h	5
[31], 0.5 h	5
[31], 1.75 h	4
[31], 4 h	5
[31], 12 h	5

concentration in plasma [ng/mL], during exposure
Conditions	-3.48 h	-3 h	-2 h	-1 h
[30]	80	8	7	7
[31]	–	–	4	10
